D1 allo mod: D1 dopamine receptor (human) allosteric modulation | P21728 | 58,000 compounds, 5.9% hits | HEK293 D1, CRE-luciferase, dopamine EC30 potentiation; actives deviate in either direction | B-score at 10 µM;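 active = luminescence count or its row- and column-corrected plate score outside the 99.7% band of the plate's sample wells, on either side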
Target sequence (P21728 whole entry, looked up): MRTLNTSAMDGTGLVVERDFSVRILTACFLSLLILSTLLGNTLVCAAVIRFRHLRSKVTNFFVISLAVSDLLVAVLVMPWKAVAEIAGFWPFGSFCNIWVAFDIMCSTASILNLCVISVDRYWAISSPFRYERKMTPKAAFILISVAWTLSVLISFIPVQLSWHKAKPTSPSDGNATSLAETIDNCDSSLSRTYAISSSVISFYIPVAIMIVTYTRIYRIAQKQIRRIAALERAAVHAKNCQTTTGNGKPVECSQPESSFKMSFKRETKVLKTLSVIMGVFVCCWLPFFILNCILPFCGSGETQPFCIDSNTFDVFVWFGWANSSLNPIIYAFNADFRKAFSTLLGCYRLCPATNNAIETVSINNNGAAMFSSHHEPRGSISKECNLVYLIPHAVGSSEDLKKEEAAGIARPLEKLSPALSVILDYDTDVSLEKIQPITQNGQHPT
DAT uptake mod: human DAT dopamine uptake with cocaine, either direction | Q01959 | LLC-PK1 hDAT cells, [14C]-dopamine uptake with cocaine IC80; actives deviate in either direction | B-score at 10 µM | 110,000 compounds, 1.3% hits;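 active = Z score or B-score, a plate-position-corrected score, falls beyond the plate's 99.7% confidence bounds, in either direction; inactive = both scores lie inside the 99.7% bounds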;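 note: scored against the spread of the other compound wells on the same plate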
tolC growth inh: growth inhibitors of E. coli BW25113 tolC mutant; growth inhibition, % at 10 µM (by protocol); OD615; 65,000 compounds, 2.2% hits; AID 573;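 active = growth inhibition at or above a cutoff equal to the mean over every tested compound plus 3 SD, cut at about 60% in these data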;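 note: growth measured after 20 h incubation at 37 °C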
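Test system: E. coli BW25113 ΔtolC::kan bacteria | Medium: Kanamycin-containing LB broth (50 µg/mL) | Dosing: One dose of 10 µM final | Times: 20 h incubation with compound, 37 °C | Detection: Optical density read at 615 nm | Read-out basis: Percent growth inhibition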
PostGolgi yeast: growth inhibition of a yeast mutant, post-Golgi transport screen; post-Golgi transport phenotypic cell assay; inhibition, % at 10 µM; 98,000 compounds, 0.9% hits;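 note: yeast cells grown in 1536-well plates; yeast grown about 18 h at 30C before absorbance read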
PostGolgi ctrl: growth of the yeast control strain, post-Golgi counter-screen; efflux-deficient yeast background strain, growth absorbance A615, 16 h; inhibition, % at 10 µM; 98,000 compounds, 5% hits
Ecoli WT expand: blocks growth of wild type E. coli BW25113; 98,000 compounds, 0.15% hits; growth inhibition, % at 100 µM; OD600 absorbance;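 active = growth inhibition above about 50% at one test dose, limit read from the data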;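 note: growth measured after 20 h incubation at 37 °C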
An asterisk follows results filed as active; nt = no result shown. Most compounds without a hit are left out; they make up all but 9.3% or so of the library. Cut-off read from the data, not from the text of the source, unless noted: active = inhibition above about 30%; inactive = the rest.

SMILES	D1 allo mod	DAT uptake mod	tolC growth inh	PostGolgi yeast	PostGolgi ctrl	Ecoli WT expand
COc1ccc2sc(N3C(=O)C4CC=C(C)CC4C3=O)nc2c1 (configuration not stated)	1.09	1.81	-2.5	1.6	12.6	6.0
c1ccc(-c2nnc(-c3ccccn3)nc2NC2CCCCC2)cc1	nt	0.183	nt	39.7*	87.5*	100.0*
Cc1cc(-c2ccccc2)nc(Oc2ccc(C(C)(C)C)cc2)c1S(C)(=O)=O	nt	-0.215	nt	6.9	63.4*	-11.0
CCOC(=O)c1c(NC(=O)c2ccccc2Br)sc2c1CCc1ccccc1-2	nt	0.014	nt	-7.1	19.2	-23.0
Cc1ccc(Cl)cc1N1CCN(C(c2cccnc2)c2nnnn2C2CCCCC2)CC1 (configuration not stated)	0.0781	-0.435	17.6	4.6	36.9*	0.0
Cc1ccc(C(=O)Nc2ccc(Cc3ccncc3)cc2)cc1[N+](=O)[O-]	nt	nt	nt	87.2*	49.9*	4.0
CCn1c(Cc2ccc(OC)cc2)nnc1SCC(=O)Nc1cccc(C(=O)OC)c1	0.601	-0.00155	5.5	-6.9	10.4	1.0
COc1ccccc1C1=NOC(C)(c2nnc(-c3cccc(Cl)c3)o2)C1 (configuration not stated)	nt	-0.0834	nt	nt	nt	nt
C=CCn1c(SCC(=O)N2CCc3ccccc3C2)nc2sc(C)cc2c1=O	nt	-0.0798	nt	0.3	49.9*	-6.0
Cc1nn(Cc2ccccc2)c(N)c1-c1ccccc1	-0.517	-0.932	-3.3	34.3*	2.9	9.0
CCOC(=O)c1oc2ccc(S(=O)(=O)N3CCC(C)CC3)cc2c1C	1.38	0.246	14.7	-12.4	15.8	-12.0
CCCN1Cc2cccc(C(=O)Nc3ccc(OC)c(OC)c3)c2C1=O	3.8*	nt	-11.0	nt	nt	nt
O=c1cc2c(nn1Cc1c(Cl)cccc1Cl)-c1ccccc1CC2	nt	0.899	nt	15.5	31.8*	-7.0
CCOC(=O)c1[nH]c2ccccc2c1N=CN(CC)CC	nt	-0.0302	2.5	-2.6	-8.7	-1.0
O=C(NC(=S)NCCc1ccccc1)c1ccccc1	nt	-0.829	nt	3.2	17.4	-4.0
COc1cccc(OC)c1C(=O)N1CCN=C1SCc1cccnc1	0.397	0.0525	-2.2	-0.8	-1.5	-2.0
Cc1ccc(S(=O)(=O)CCC(=O)N2CCN(c3ccc(Cl)cc3)CC2)cc1	nt	-0.945	nt	nt	nt	nt
COc1cccc(CN2C(=O)CCC2(C)C(=O)NC2CCCC2)c1 (configuration not stated)	nt	-0.934	nt	-3.8	7.4	-5.0
O=C1CCCN1CCCNc1ncnc2c1cnn2-c1ccc(Cl)cc1	-1.89	0.354	9.3	-3.2	37.7*	1.0
CCOC(=O)C1=C(N)n2c(s/c(=C/c3ccco3)c2=O)=C(C(=O)OC)C1c1ccco1 (configuration not stated)	1.49	1.28	2.5	-0.6	5.6	-15.0
CC(C)Cn1c(CN2CCN(c3ccccc3F)CC2)nc2c1c(=O)[nH]c(=O)n2C	2.17	1.84	7.9	-1.6	15.5	-4.0
COc1ccc(CN(C(=O)c2ccco2)c2ccc(Br)cc2)cc1OC	-0.307	1.17	35.7	-22.2	28.1	-8.0
CCCn1c2ccccc2c2nnc(SCC(=O)Nc3cc(C)on3)nc21	nt	-0.0721	nt	0.8	1.0	-2.0
O=C(NCc1ccco1)c1sc(=S)n2c1[nH]c(=O)c1ccccc12	-0.95	-0.808	99.7*	-6.8	32.3*	11.0
Nc1nc(SCc2ccc(Cl)cc2)ns1	0.365	0.0169	22.9	-2.0	43.8*	24.0
SMILES	D1 allo mod	DAT uptake mod	tolC growth inh	PostGolgi yeast	PostGolgi ctrl	Ecoli WT expand
N#Cc1ccccc1Sc1ccccc1C(=O)Nc1ccc(Br)cc1	nt	nt	nt	26.1	37.0*	-10.0
COc1ccc(OC)c(NC2=NC3(CCCCC3)N=C(N)N2)c1	-5.21*	0.0691	3.8	8.5	8.1	1.0
COc1ccc(-c2cc3nc4c(c(N5CCC6(CC5)OCCO6)n3n2)CCCC4)cc1	3.71*	nt	64.7*	nt	nt	nt
O=C(CN1c2cccc3cccc(c23)S1(=O)=O)NCc1ccc2c(c1)OCO2	5.28*	0.0729	12.7	4.5	1.6	1.0
O=C(CSc1nnnn1C1CCCCC1)NCCc1ccccc1	0.0095	0.596	15.6	-4.4	-5.4	8.0
Cc1cccc(-n2cnc(C(=O)N/N=C/c3ccccc3)c2)n1	nt	-0.478	nt	-6.7	6.1	6.0
COc1ccc(/C=N/NC(=O)c2ccoc2C)cc1COc1ccc(Cl)cc1	nt	2.71	nt	10.6	48.5*	-12.0
Oc1c(C(c2ccco2)N2CCN(C(c3ccccc3)c3ccccc3)CC2)sc2ncnn12 (configuration not stated)	-0.0123	0.822	64.5*	-1.8	10.7	-4.0
CC(SC1=NCCS1)C(=O)Nc1nnc(-c2ccc(Cl)cc2)s1 (configuration not stated)	nt	0.707	nt	9.6	0.4	1.0
CC1CCCN(C(=O)CSc2nnc3n(C4CCCC4)c(=O)c4ccccc4n23)C1 (configuration not stated)	1.14	3.1*	44.2	-6.4	5.4	9.0
Cc1ccc2[nH]c(=O)c(CN(CCN3CCOCC3)C(=O)Nc3ccccc3F)cc2c1	-0.924	2.64	-7.7	-0.2	46.1*	-5.0
CC(=O)Nc1nnc(SCC(=O)NCCOc2ccccc2)s1	0.239	-8.01*	-9.0	5.1	51.4*	-2.0
CCOC(=O)c1ccc(N2C(=O)C3CC=CCC3C2=O)cc1 (configuration not stated)	0.292	7.85*	-3.5	-5.5	-4.6	-4.0
CCC(C)N(C(=O)Cn1nnc2ccccc21)C(C(=O)Nc1ccc(F)cc1)c1cccc(OC)c1 (configuration not stated)	nt	0.344	nt	9.7	9.0	-11.0
O=C(Nc1ccc(N2CCN(Cc3ccccc3)CC2)cc1)c1ncn[nH]1	nt	-0.667	6.8	-1.6	30.8*	-1.0
CCOC(=O)C1Cn2c(nc3c(c2=O)C2(CCCC2)Cc2ccccc2-3)S1 (configuration not stated)	0.343	0.312	17.0	-2.6	37.9*	-6.0
COc1cccc(-c2nc(CS(=O)(=O)c3ccccc3)no2)c1	nt	-0.279	nt	-6.4	-3.5	22.0
NC(=O)c1ccc2c(=O)n3c(-c4cccs4)csc3nc2c1	nt	0.181	nt	nt	nt	nt
CCOC(=O)NC(Nc1ccc(S(N)(=O)=O)cc1)(C(=O)OCC)C(F)(F)F (configuration not stated)	-0.248	-0.0299	-5.5	31.6*	-0.4	1.0
O=S1(=O)c2ccccc2C(CCO)N1Cc1ccccc1 (configuration not stated)	nt	-0.601	nt	nt	nt	nt
COc1cc(C(=O)NCc2cccc3ccccc23)cc(Cl)c1OC	nt	-0.215	nt	0.3	39.3*	-18.0
COc1cccc(-c2cn3nc4c(nc3n2)CCCC4)c1	-4.82*	1.57	4.1	-2.7	0.7	-3.0
C/C(=N\N=C(/N)SC1CC(=O)N(c2ccc(Br)cc2)C1=O)c1cccs1 (configuration not stated)	nt	-1.04	nt	-5.4	41.4*	-1.0
CN1C2CCC1/C(=C\c1ccccc1)C(=O)/C2=C\c1ccccc1	nt	-0.516	nt	9.0	16.9	-3.0
Cc1cccc(N2C(N)=C(C#N)C(C#N)(C#N)C2c2ccccc2)c1 (configuration not stated)	0.748	-0.818	100.0*	1.4	24.8	8.0
COC(CNC(=O)c1cccc2c1C(=O)N(Cc1cccnc1)C2)OC	nt	0.333	nt	1.5	-14.1	3.0
Cc1cc(C)c(-c2cc(NC(=O)CSc3n[nH]c(N)n3)n(-c3ccccc3)n2)cc1C	nt	3.29*	nt	-12.6	3.1	-7.0

Bioassay records from PubChem BioAssay.
